In the library only some 5.7% were active in any assay of this set; here they are far more common.
Calb FLC – C. albicans growth inhibition with fluconazole, primary screen, CaCi-2 strain, Alamar Blue fluorescence. C. albicans CaCi-2 (fluconazole-resistant clinical isolate) + fluconazole, 48 h. growth inhibition, % (no concentration beside the values). hit rate 0.57% among 300,000. AID 1979, 2009;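 active = growth inhibition above about 58% in most replicates, limit read from the data, passing the limit was not always enough; inconclusive = exactly half the replicates above a set limit; inactive = most replicates below a set limit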;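 note: all wells also contain fluconazole at 8 µg/ml as a sub-toxic cotreatment; 0% = median of DMSO wells and 100% = median of geldanamycin control wells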
T cruzi inh – inhibitors of intracellular T. cruzi growth, primary screen, luminescence, NIH3T3 host cells; T. cruzi beta-gal in NIH3T3, 90 h; inhibition, % (no concentration beside the values); hit rate 1.4% among 300,000; AID 1885, 2009;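 active = mean inhibition across valid replicates above about 55%, limit read from the data; inconclusive = mean below that limit but half or more replicates reach it; inactive = mean below it, under half of replicates reach it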;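 note: signal also drops with host cell toxicity which is not excluded here; 0% = plate median of DMSO wells and 100% = zero luminescence signal; higher percent means less beta-gal luminescence so fewer parasites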
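Assay system: NIH/3T3 fibroblasts plus reporter T. cruzi. Amount: NIH/3T3 cells, 5,000 per well. Buffer or medium: DMEM, 2% fetal bovine serum. Doses: compound pinned at 50 nL/well, DMSO. Schedule: ≥90 h infection period, 3 h prior cell attachment. Signal: luminescent β-galactosidase signal after 60 min lysis. Read-out: parasite load inhibition, %.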
Mdm2-MdmX inh – inhibitors of human Mdm2-MdmX association, primary screen, cell-based, luminescence, split luciferase, SaOS-2, uHTS; Protein Mdm4 (Homo sapiens) + E3 ubiquitin-protein ligase Mdm2 (Homo sapiens), …; SaOS-2 split-luciferase Mdm2/MdmX complementation; inhibition, % at 8 µM; hit rate 3% among 330,000; AID 485346, 2010;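 active = inhibition of at least 50% at 8 µM in the primary screen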
CSC inhib – cancer stem cell viability inhibitors, primary screen, luminescence | cancer stem cell-like cells viability | inhibition, % at 7.5 µM | hit rate 1.1% among 300,000 | AID 2717, 2010; in the data active = inhibition above about 75%; inconclusive = no clear call, values can overlap the other calls; tested in HMLE shEcad cells
Beta apoptosis – inhibitors of cytokine-induced beta cell apoptosis, primary screen, luminescence. INS-1E cytokine-induced death, ATP luminescence, 48 h; percent of positive-control rescue, neutral wells zero. protection from apoptosis, % (concentration not given with the values). hit rate 0.8% among 300,000. AID 435005, 2010;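 active = Every replicate reaches about 75%, or at least half do and their mean reaches it too, limit read from the data; inconclusive = At least half of replicates reach the limit but their mean does not; inactive = Under half of replicates reach the limit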;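 note: 0% = cytokine-treated negative control wells and 100% = positive control rescue; higher means more ATP so stronger rescue from cytokine killing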
SKKanGAS inh – S. pyogenes SKKanGAS growth inhibitors in kanamycin, primary screen, streptokinase expression inhibitor project, SKKanGAS strain, BacTiter-Glo luminescence. AID 1662, 2009. 6 h. inhibition, % at 7.5 µM. hit rate 1.3% among 300,000;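 active = mean replicate score, as percent of positive control median, at least 50; inconclusive = mean below 50 but one replicate at or above 50; inactive = mean and every replicate below 50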;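 note: strain carries kanamycin resistance gene driven by streptokinase promoter and grows in 40 µg/ml kanamycin; loss of luminescence reflects streptokinase promoter inhibition or plain growth inhibition; 0% = median of DMSO wells and 100% = positive control at its reference dose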
Active calls of the source: *; ? = inconclusive; . = no result shown.

SMILES	Calb FLC	T cruzi inh	Mdm2-MdmX inh	CSC inhib	Beta apoptosis	SKKanGAS inh
COc1ccc(-c2nnc(NC(=O)c3cc(Cl)ccc3Cl)o2)cc1	83*	8	26	22	7	86*
O=C(NC1CCCC1)C(c1ccc(F)cc1)N(Cc1ccc(F)cc1)C(=O)c1ccn[nH]1 (stereo unspecified)	-6	14	-12	-10	0	25
Cc1nc(-c2c(C(F)(F)F)noc2-c2ccc(O)cc2O)cs1	7	-12	12	-1	-7	2
COCCn1c(SCC(=O)/C=C2\N(C)c3ccccc3C2(C)C)nnc1-c1ccncc1	-2	19	-1	7	80*	-5
O=S(=O)(Nc1ccccc1N1CCOCC1)c1c(F)cc(F)cc1Br	.	.	4	-2	-3	.
Oc1ccc(Br)cc1/C=N/n1c(-c2ccccc2)n[nH]c1=S	-8	-4	9	1	.	3
O=C(NC(=S)Nc1ccc(N2CCCCC2)c(Cl)c1)c1ccc2c(c1)OCCO2	-2	9	33	89*	.	11
COc1cccc(-c2nc(N3CCC(C)CC3)c3ccccc3n2)c1O	-5	44	24	-3	12	24
CC(C)(C)[C@@H]1COC(=O)[C@H](Cc2ccc(F)cc2)C/C=C\C[C@@H](CC(=O)NCCO)C(=O)N1	.	.	-2	.	0	.
Cc1ccc(OCC(=O)NCCCNC(=O)c2cccnc2)cc1	2	2	7	.	22	-3
Nc1ccccc1Nc1cc(-c2cccc(Cl)c2)nn1-c1ccccc1	-18	57*	-19	47	4	10
Cc1ccc(N2CCN(c3ccc(C)cc3)C2c2cccnc2)cc1	-12	59*	7	1	-5	8
Cc1ccc(C(=O)/C=C\C(=O)c2ccc(C)cc2)cc1	47	71*	.	10	-6	56*
C=CCC(C(=O)OC)(C(=O)OC)c1ccc([N+](=O)[O-])cc1[N+](=O)[O-]	-5	59*	6	-11	-3	4
CC1CC(C)CN(S(=O)(=O)c2ccc(C(=O)Nc3nnc(-c4cccs4)o3)cc2)C1 (stereo unspecified)	-7	24	37	45	.	82*
C#CCOCCOCCOCCNc1nc(N2CCN(C(=O)CCCCCCCCCCNC(=O)[C@H]([C@@H](C)CC)n3cc(CCCCN=C(N)N)nn3)CC2)nc(N2CCN(C(=O)CCCCCCCCCCNC(=O)[C@@H]([C@H](C)O)n3cc(C)nn3)CC2)n1	.	.	11	8	15	.
COc1ccccc1CCC(=O)OCC(=O)Nc1ccc2[nH]c(=O)[nH]c2c1	-11	-7	15	-14	-2	-1
Cc1ccc(S(=O)(=O)N2CCCCC2)cc1NC(=O)c1cnccn1	.	.	8	.	.	.
Cc1sc(NC(=O)/C=C/c2ccc3c(c2)OCO3)nc1-c1ccccc1	4	24	33	108*	15	20
OCc1ccnc2c(O)cccc12	107*	57*	21	2	12	-1
Cc1ccc(C(=O)OCC(=O)N(C)c2c(N)n(Cc3ccccc3)c(=O)[nH]c2=O)s1	.	-12	8	-2	-6	-26
O=C(N/N=C/c1ccc(O)cc1)c1cc(-c2ccccc2)nc2ccccc12	18	4	28	15	9	10
COc1ccccc1CN1CC(C(=O)NCCN(C)CCc2ccccc2)CCC1=O (stereo unspecified)	-3	60*	18	-9	-6	4
CC(=O)c1c(C)nc(-c2cccc([N+](=O)[O-])c2)n1O	76*	-7	-35	-5	-5	18
O=C(OCn1ncc(Br)c(Br)c1=O)c1c(F)cccc1F	3	39	.	-3	112*	11
SMILES	Calb FLC	T cruzi inh	Mdm2-MdmX inh	CSC inhib	Beta apoptosis	SKKanGAS inh
CCN(CC(O)CON=C1c2ccccc2-c2ccccc21)S(=O)(=O)c1ccc(Cl)cc1 (stereo unspecified)	12	62*	12	40	24	37
CC(Sc1nnc2c(n1)[nH]c1ccccc12)C(=O)N(C)C1CCCCC1 (stereo unspecified)	-2	3	31	10	100*	7
COc1ccccc1/C=C/C(=O)OCCCN(C)C	5	66*	-1	-6	3	4
CCN(CC)CCNc1ccc(CO)c2sc3ccccc3c(=O)c12	.	64*	47	32	40	-5
CCCc1nnc(NC(=O)CCC(=O)N2CCC(Cc3ccccc3)CC2)s1	.	-5	6	-12	-2	-15
CCN1CCN(C(c2cccnc2)c2c(NC(=O)c3ccco3)sc(C)c2C)CC1 (stereo unspecified)	.	.	-9	.	.	.
Cc1nn(-c2ccccc2)c(N)c1Sc1ccc([N+](=O)[O-])cc1	4	-13	-5	-1	-12	13
CS(=O)(=O)c1ccc(-c2sc3ccccc3c2C#CCCO)cc1	.	.	17	63	3	.
COC(=O)c1cccc(NC(=O)c2cnn(C)c2)c1	2	0	-29	.	.	1
CC(C)(C)N(Cc1ccccc1)C(=O)COc1cccnc1[N+](=O)[O-]	-3	16	-2	25	-9	52*
CCc1ccc2nc(NC(=O)C3CSC4(C)CCC(=O)N34)sc2c1 (stereo unspecified)	-3	-2	-27	14	-1	-1
COc1ccc(-c2cc(C)no2)cc1S(=O)(=O)N(C)c1cccc(C)c1	92*	21	9	-3	-5	-5
O=C(CSc1cccc[n+]1[O-])Nc1cc(Cl)ccc1[N+](=O)[O-]	.	.	19	-19	4	.
COc1ccccc1CCNS(=O)(=O)c1cc2c3c(c1)CCN3C(=O)CC2	7	-22	-3	-9	.	-12
Cc1ccccc1-c1cc2c(nn1)-c1ccccc1C2=O	-12	-1	-32	108*	7	27
COc1ccc(CCNc2ncnc3sc(C)cc23)cc1OC	107*	-42	10	3	107*	2
O=C(Nc1nnc(-c2cccs2)o1)C1CC1	-1	-8	24	-11	1	3
CS(=O)(=O)Nc1ccc(C2=NN(C(=O)C3CCCCC3)C(c3cccs3)C2)cc1 (stereo unspecified)	-16	-10	10	-2	-1	83*
C#CCOCCOCCOCCNc1nc(N2CCN(C(=O)[C@H](CCCN=C(N)N)n3cc(C(N)[C@@H](C)CC)nn3)CC2)nc(N2CCN(C(=O)[C@H](CCC(=O)O)n3cc([C@@H](N)CO)nn3)CC2)n1 (stereo partly specified)	.	.	-6	.	0	.
O=C(COc1ccc(S(=O)(=O)N2CCCC2)cc1Cl)NCc1cccnc1	-8	13	13	1	-2	-9
CCN(CC)CCOCCOc1cc(C)c(Cl)c(C)c1	-11	64*	0	89*	-3	-3
COc1ccc(S(=O)(=O)Cc2ccc(C(=O)NCc3ccccc3OC)o2)cc1	-7	10	-3	-3	-3	0
O=C(CN1CCN(S(=O)(=O)N2CCOCC2)CC1)Nc1cc(Cl)cc(Cl)c1	-7	10	16	-6	-1	0
C(=N\n1cnnc1)/c1cn(Cc2ccccc2)c2ccccc12	-22	32	14	0	-8	-7

Source: PubChem BioAssay
